From ChEMBL document CHEMBL2034841, “Synthesis and evaluation of (2-(4-methoxyphenyl)-4-quinolinyl)(2-piperidinyl)methanol (NSC23925) isomers to reverse multidrug resistance in cancer” (J Med Chem, 2012)
Values belong to the compound of their own block, whether it stands above or below them. Active and inactive are the calls of the source. The calls are words filed in the database; no cut-off is given here.

Tests used:
[1] = biological target: T1, ATP-dependent translocase ABCB1 (Homo sapiens, UniProt P08183); experiment: Inhibition of MDR1-mediated drug resistance in human multidrug-resistant SKOV3TR cells at 0.1 uM assessed as potentiation of paclitaxel potency by incubated for 6 days by MTT assay; format: cell-based; settings: 144 h
Summary of the method: (§1)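 SKOV-3_TR cells were seeded at 2000/well in RPMI 1640 complete medium with varying paclitaxel concentrations plus the test agent at a fixed 0.1, 0.5 or 1 μM for 6 days. Viability was read by MTT, and IC50 was taken from fitted dose–response curves in triplicate wells. Fold reversal = IC50 without agent ÷ IC50 with agent.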

[2] = biological target: T1, ATP-dependent translocase ABCB1; experiment: Inhibition of MDR1-mediated drug resistance in human multidrug-resistant SKOV3TR cells at 0.5 uM assessed as potentiation of paclitaxel potency by incubated for 6 days by MTT assay; format: cell-based; settings: 144 h; summary of the method: as §1
[3] = biological target: T1, ATP-dependent translocase ABCB1; experiment: Inhibition of MDR1-mediated drug resistance in human multidrug-resistant SKOV3TR cells at 1 uM assessed as potentiation of paclitaxel potency by incubated for 6 days by MTT assay; format: cell-based; settings: 144 h; summary of the method: as §1
[4] = biological target: T1, ATP-dependent translocase ABCB1; experiment: Inhibition of MDR1 in human multidrug-resistant MCF7adr cells assessed as increase in calcein AM accumulation by fluorescence microscopy
Summary of the method: (§2)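 Vybrant calcein AM efflux assay. Resistant cells (5000/well) were cultured for 24 h, then treated in triplicate with a range of test-agent concentrations for 1 h, followed by calcein AM for 30 min. Intracellular calcein fluorescence was imaged by fluorescence microscopy, and accumulation was compared across doses.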

[5] = biological target: T1, ATP-dependent translocase ABCB1; experiment: Inhibition of MDR1 in human multidrug-resistant MCF7adr cells assessed as potentiation of doxorubicin-induced cell death at 1 uM incubated for 72 hrs by MTT assay
[6] = test system: Mus musculus; experiment: Toxicity in human multidrug-resistant SKOV-3TR cells xenografted in Crl:SHO-Prkdc'SCIDHr'hr nude mouse assessed as effect on body weight at 50 mg/kg, ip dosed twice weekly for two weeks starting two weeks post tumor cells implantation; settings: in vivo
[7] = biological target: T1, ATP-dependent translocase ABCB1; experiment: Inhibition of MDR1 in human multidrug-resistant SW480TR cells assessed as potentiation of doxorubicin-induced cell death at 1 uM incubated for 72 hrs by MTT assay; format: cell-based
[8] = biological target: T1, ATP-dependent translocase ABCB1; experiment: Inhibition of MDR1 in human multidrug-resistant SW480TR cells assessed as increase in calcein AM accumulation by fluorescence microscopy; format: cell-based; summary of the method: as §2
[9] = biological target: Multidrug resistance-associated protein 1 (Homo sapiens, UniProt P33527); experiment: Inhibition of MRP1-mediated drug resistance in human multidrug-resistant H-69AR cells; format: cell-based
Summary of the method: (§3)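 H-69AR (MRP1) or MCF-7/MX (BCRP) cells were plated in 96-well plates and treated with chemotherapy drugs plus the test agent as in the Pgp reversal assay: 2000 cells/well, 6 days, MTT read-out. IC50 values came from triplicate dose–response curves. Cells were grown in RPMI 1640 with 10% FBS at 37 °C, 5% CO2.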

[10] = test system: SKOV-3TR (Homo sapiens); experiment: Antitumor activity against human multidrug-resistant SKOV-3TR cells xenografted in Crl:SHO-Prkdc'SCIDHr'hr nude mouse assessed as tumor growth inhibition at 50 mg/kg, ip dosed twice weekly for two weeks starting two weeks post tumor cells implantation
[11] = biological target: T1, ATP-dependent translocase ABCB1; experiment: Inhibition of MDR1 in human multidrug-resistant MCF7adr cells assessed drug level causing half maximal reversal of calcein AM accumulation deficit by fluorescence microscopy; settings: read-out: INH; summary of the method: as §2
[12] = biological target: T1, ATP-dependent translocase ABCB1; experiment: Inhibition of MDR1 in human multidrug-resistant MCF7adr cells assessed as potentiation of doxorubicin-induced apoptosis at 1 uM incubated for 72 hrs by M30-apoptosense ELISA assay
Summary of the method: (§4)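 MCF-7adr or SW480_TR cells were seeded at 8000/well for 24 h, then treated for 72 h with 0.5 μM doxorubicin, 1 μM test agent, or both. Cells were lysed with 10% NP-40, and apoptosis was quantified by M30-Apoptosense ELISA following kit instructions.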

[13] = biological target: T1, ATP-dependent translocase ABCB1; experiment: Inhibition of MDR1 in human multidrug-resistant MCF7adr cells assessed drug level causing maximal reversal of calcein AM accumulation deficit by fluorescence microscopy; summary of the method: as §2
[14] = test system: Mus musculus; experiment: Toxicity in human multidrug-resistant […] cells xenografted in Crl:SHO-Prkdc'SCIDHr'hr nude mouse assessed as mortality incidence at 50 mg/kg, ip dosed twice weekly for two weeks starting two weeks post tumor cells implantation; format: organism-based; design: dose 50 mg/kg, route intraperitoneal; settings: in vivo
Summary of the method: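 […] cells injected subcutaneously with matrigel on day one. Dosing began two weeks later: ip injection twice a week for two weeks, given alone (50 mg/kg) or with paclitaxel (20 mg/kg); saline-injected controls. Mice checked daily for health and tumor growth. Toxicity judged from animal weight and mortality.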

[15] = biological target: T1, ATP-dependent translocase ABCB1; experiment: Inhibition of MDR1 in human multidrug-resistant SW480TR cells assessed drug level causing half maximal reversal of calcein AM accumulation deficit by fluorescence microscopy; format: cell-based; settings: read-out: INH; summary of the method: as §2
[16] = biological target: T1, ATP-dependent translocase ABCB1; experiment: Inhibition of MDR1 in human multidrug-resistant SW480TR cells assessed drug level causing maximal reversal of calcein AM accumulation deficit by fluorescence microscopy; format: cell-based; summary of the method: as §2
[17] = test system: SKOV-3TR (Homo sapiens); experiment: Potentiation of 20 mg/kg, ip paclitaxel antitumor potency in human multidrug-resistant SKOV-3TR cells xenografted in Crl:SHO-Prkdc'SCIDHr'hr nude mouse assessed as increase in tumor growth inhibition at 50 mg/kg, ip dosed twice weekly for two weeks starting two weeks post tumor cells implantation
[18] = biological target: T2, Broad substrate specificity ATP-binding cassette transporter ABCG2 (Homo sapiens, UniProt Q9UNQ0); experiment: Inhibition of BCRP-mediated drug resistance in human multidrug-resistant MCF7/MX cells; format: cell-based; summary of the method: as §3
T2 sequence (Q9UNQ0 whole entry): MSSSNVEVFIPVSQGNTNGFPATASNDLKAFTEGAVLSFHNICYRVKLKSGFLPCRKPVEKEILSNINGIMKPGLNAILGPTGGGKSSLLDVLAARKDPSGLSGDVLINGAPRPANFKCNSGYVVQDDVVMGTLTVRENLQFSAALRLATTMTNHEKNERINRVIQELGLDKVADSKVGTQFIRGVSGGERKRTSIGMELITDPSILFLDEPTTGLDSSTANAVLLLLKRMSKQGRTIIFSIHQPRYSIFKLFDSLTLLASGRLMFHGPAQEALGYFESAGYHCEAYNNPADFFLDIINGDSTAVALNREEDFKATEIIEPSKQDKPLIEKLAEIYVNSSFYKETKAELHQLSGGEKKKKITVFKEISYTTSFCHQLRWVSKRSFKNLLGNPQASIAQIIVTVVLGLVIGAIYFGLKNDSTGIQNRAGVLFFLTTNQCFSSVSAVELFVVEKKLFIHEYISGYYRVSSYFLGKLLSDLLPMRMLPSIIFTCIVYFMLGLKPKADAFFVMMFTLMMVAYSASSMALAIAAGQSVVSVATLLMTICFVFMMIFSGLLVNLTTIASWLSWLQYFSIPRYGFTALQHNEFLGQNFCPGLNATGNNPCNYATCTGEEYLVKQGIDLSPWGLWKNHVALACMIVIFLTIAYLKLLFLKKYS

[19] = biological target: T1, ATP-dependent translocase ABCB1; experiment: Inhibition of MDR1 in human multidrug-resistant SW480TR cells assessed as potentiation of doxorubicin-induced apoptosis at 1 uM incubated for 72 hrs by M30-apoptosense ELISA assay; format: cell-based; summary of the method: as §4
[20] = test system: SKOV-3TR (Homo sapiens); experiment: Antitumor activity against human multidrug-resistant SKOV-3TR cells xenografted in Crl:SHO-Prkdc'SCIDHr'hr nude mouse assessed as tumor growth inhibition at 20 mg/kg, ip dosed twice weekly for two weeks starting two weeks post tumor cells implantation

T1 sequence (P08183 whole entry): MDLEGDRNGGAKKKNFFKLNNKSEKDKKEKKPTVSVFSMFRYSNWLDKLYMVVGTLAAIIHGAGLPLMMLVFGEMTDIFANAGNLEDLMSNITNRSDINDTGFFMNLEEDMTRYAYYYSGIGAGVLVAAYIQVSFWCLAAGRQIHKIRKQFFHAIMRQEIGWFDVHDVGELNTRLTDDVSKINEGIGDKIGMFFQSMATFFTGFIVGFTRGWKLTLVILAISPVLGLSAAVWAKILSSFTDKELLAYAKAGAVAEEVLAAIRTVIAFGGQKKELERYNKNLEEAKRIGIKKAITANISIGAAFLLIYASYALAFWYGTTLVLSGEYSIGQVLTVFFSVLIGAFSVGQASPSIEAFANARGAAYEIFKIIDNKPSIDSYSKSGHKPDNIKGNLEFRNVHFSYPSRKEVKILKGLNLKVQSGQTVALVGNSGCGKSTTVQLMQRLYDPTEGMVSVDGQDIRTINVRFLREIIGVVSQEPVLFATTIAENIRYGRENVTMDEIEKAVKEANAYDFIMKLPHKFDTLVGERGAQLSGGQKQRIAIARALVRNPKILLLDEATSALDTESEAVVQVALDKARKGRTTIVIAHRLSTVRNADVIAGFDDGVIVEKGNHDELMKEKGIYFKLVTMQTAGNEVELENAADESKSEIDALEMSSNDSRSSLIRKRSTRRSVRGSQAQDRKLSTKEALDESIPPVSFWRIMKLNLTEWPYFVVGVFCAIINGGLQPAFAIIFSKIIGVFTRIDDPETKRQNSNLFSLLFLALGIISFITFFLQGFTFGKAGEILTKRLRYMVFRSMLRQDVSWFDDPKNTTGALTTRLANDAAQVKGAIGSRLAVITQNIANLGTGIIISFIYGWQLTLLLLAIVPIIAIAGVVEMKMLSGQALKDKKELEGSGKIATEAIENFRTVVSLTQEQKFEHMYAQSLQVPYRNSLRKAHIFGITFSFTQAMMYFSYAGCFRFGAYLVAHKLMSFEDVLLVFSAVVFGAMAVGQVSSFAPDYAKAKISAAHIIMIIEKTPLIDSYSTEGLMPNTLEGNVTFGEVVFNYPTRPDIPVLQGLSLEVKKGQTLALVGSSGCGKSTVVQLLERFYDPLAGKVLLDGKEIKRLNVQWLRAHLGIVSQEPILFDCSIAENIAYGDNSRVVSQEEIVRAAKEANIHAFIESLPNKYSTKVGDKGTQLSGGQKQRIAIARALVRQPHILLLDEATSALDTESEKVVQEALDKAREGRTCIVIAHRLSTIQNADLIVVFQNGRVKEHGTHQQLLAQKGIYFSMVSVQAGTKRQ
Chain of Multidrug resistance-associated protein 1 (P33527 whole entry): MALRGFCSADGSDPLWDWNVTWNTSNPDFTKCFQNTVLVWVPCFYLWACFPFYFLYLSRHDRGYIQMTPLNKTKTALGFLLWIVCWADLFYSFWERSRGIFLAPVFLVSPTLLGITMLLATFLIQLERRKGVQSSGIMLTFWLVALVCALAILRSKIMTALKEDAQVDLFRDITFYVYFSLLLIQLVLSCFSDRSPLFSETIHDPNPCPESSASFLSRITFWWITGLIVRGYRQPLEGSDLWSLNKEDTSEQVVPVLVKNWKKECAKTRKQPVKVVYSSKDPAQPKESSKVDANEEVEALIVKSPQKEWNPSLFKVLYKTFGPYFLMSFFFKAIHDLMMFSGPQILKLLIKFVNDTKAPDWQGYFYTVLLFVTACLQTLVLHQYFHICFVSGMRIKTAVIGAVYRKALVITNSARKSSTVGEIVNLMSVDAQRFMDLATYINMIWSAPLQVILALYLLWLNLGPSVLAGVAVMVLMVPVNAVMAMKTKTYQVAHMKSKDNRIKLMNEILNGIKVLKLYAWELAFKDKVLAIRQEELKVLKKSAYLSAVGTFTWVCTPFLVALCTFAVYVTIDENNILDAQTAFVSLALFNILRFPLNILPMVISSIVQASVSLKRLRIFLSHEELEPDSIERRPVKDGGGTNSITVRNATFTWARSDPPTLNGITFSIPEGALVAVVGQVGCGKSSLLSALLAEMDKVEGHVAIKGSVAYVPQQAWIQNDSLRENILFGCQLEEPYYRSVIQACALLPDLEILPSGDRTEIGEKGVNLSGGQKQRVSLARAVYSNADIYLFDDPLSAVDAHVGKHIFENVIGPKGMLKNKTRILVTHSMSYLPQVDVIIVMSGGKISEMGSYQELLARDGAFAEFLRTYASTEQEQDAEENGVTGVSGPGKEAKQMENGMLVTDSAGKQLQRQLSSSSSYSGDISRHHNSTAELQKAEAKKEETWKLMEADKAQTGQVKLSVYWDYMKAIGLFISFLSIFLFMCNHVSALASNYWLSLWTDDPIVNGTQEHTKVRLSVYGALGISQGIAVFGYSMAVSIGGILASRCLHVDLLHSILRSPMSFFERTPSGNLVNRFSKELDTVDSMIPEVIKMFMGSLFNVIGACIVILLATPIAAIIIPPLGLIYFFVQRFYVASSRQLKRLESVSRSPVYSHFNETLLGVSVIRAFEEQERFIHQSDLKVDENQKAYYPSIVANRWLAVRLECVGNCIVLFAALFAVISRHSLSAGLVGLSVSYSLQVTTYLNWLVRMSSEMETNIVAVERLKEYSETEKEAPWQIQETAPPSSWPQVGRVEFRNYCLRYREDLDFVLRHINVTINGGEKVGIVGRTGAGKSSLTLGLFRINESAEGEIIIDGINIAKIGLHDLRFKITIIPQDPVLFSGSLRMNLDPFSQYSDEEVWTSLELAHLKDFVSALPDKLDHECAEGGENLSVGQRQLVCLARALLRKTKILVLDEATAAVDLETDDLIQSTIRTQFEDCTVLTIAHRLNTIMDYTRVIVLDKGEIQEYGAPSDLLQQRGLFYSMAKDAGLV

inhibition (INH) [1]: Active | inhibition (INH) [2]: Active | inhibition (INH) [3]: Active
SMILES: COc1ccc(-c2cc([C@H](O)[C@@H]3CCCCN3)c3ccccc3n2)cc1.Cl

SMILES: COc1ccc(-c2cc([C@H](O)[C@H]3CCCCN3)c3ccccc3n2)cc1
inhibition (INH) [4]: Dose-dependent effect | inhibition (INH) [5]: Active | Activity [6]: Non-toxic | inhibition (INH) [7]: Active | inhibition (INH) [8]: Dose-dependent effect | inhibition (INH) [9]: Not Active | growth inhibition (GI) [10]: inactive | inhibition (INH) [1]: Active | inhibition (INH) [2]: Active | IC50 [11]: 100 nM | inhibition (INH) [12]: Active | INH [13]: 500 nM | Activity [14]: Non-toxic | IC50 [15]: 100 nM | inhibition (INH) [3]: Active | INH [16]: 500 nM | Activity [17]: Active | inhibition (INH) [18]: Not Active | inhibition (INH) [19]: Active

inhibition (INH) [1]: Not Active | inhibition (INH) [2]: Not Active | inhibition (INH) [3]: Not Active
SMILES: COc1ccc(-c2cc([C@@H](O)[C@@H]3CCCCN3)c3ccccc3n2)cc1.Cl

SMILES: CC(=O)O[C@H]1C(=O)[C@@]2(C)[C@H]([C@H](OC(=O)c3ccccc3)[C@]3(O)C[C@H](OC(=O)[C@H](O)[C@@H](NC(=O)c4ccccc4)c4ccccc4)C(C)=C1C3(C)C)[C@]1(OC(C)=O)CO[C@@H]1C[C@@H]2O
growth inhibition (GI) [20]: inactive

inhibition (INH) [1]: Active | inhibition (INH) [2]: Active | inhibition (INH) [3]: Active
SMILES: COc1ccc(-c2cc([C@@H](O)[C@H]3CCCCN3)c3ccccc3n2)cc1.Cl
